Test results from ChEMBL document CHEMBL2163244, “Structure-guided design, synthesis and biological evaluation of novel DNA ligase inhibitors with in vitro and in vivo anti-staphylococcal activity” (Bioorg Med Chem Lett, 2012).
In brackets after ≈: the same amount, converted by molar mass. Activity calls are given as the source filed them. No cut-off for these calls is given here.

Legend:
[1] = AUC (0 to 24 hrs) in mouse at 10 mg/kg, sc; type: ADME, organism-based; set-up: time < 24 hr, dose 10 mg/kg, route subcutaneous; conditions: plasma
[2] = Fraction unbound in rat plasma at 0.1 mg/kg, iv and 1 mg/kg, po; type: ADME, organism-based
[3] = Intrinsic clearance in rat liver microsomes; type: ADME, Microsome; conditions: read-out: CLH
Staphylococcus aureus [4] = test: Bacteriostatic activity against […]-sensitive Staphylococcus aureus DM 11823 in mouse neutropenic thigh infection model at 100 mg/kg, sc administered 2 hrs post infection measured after 24 hrs; type: functional, organism-based; set-up: dose 100 mg/kg
Method in brief: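 Neutropenic murine thigh infection with a quinolone-sensitive laboratory descendant of S. aureus DSM 11823. Inoculum 2×10^3 cfu given i.m. Compound given once at 100 mg/kg s.c., 2 h post-infection, in 5% DMSO/15% Solutol HS15 in water. Bacterial burden assessed 24 h after infection.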

Escherichia coli [5] = test: Antibacterial activity against tolC/rfaC-deficient Escherichia coli; type: functional
Staphylococcus aureus [6] = test: Antibacterial activity against Staphylococcus aureus ATCC 25923 by CLSI dilution method in presence of 50% human serum; type: functional
Method in brief: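 MIC determined in the presence of 50% human serum.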

[7] = Selectivity ratio of IC50 for Streptococcus pneumoniae NAD-dependent DNA ligase to IC50 for Staphylococcus aureus NAD-dependent DNA ligase
Haemophilus influenzae = test: Antibacterial activity against wild type Haemophilus influenzae A921 by CLSI dilution method; type: functional
[8] = molecular target: DNA ligase 1 (Homo sapiens) (UniProt P18858); test: Inhibition of human DNA Ligase 1
Escherichia coli [9] = test: Antibacterial activity against Escherichia coli ATCC 25922 by CLSI dilution method; type: functional
Escherichia coli [10] = test: Antibacterial activity against tolC/rfaC-deficient Escherichia coli harboring ligA251 mutant; type: functional
Method in brief: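 MIC read-out. The E. coli strain carries only the ligA251 allele (L15F exchange), which gives more than 20-fold reduced ligation activity and sensitizes it to LigA inhibitors.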

[11] = Inhibition of Escherichia coli NAD-dependent DNA ligase
Cytochrome P450 2C9 = Cytochrome P450 2C9 (Homo sapiens, UniProt P11712); test: Inhibition of human CYP2C9; type: ADME
Cytochrome P450 3A4 = Cytochrome P450 3A4 (Homo sapiens, UniProt P08684); test: Inhibition of human CYP3A4; type: ADME
Cytochrome P450 2D6 = Cytochrome P450 2D6 (Homo sapiens, UniProt P10635); test: Inhibition of human CYP2D6; type: ADME
[12] = molecular target: T1, Dihydrofolate reductase (Homo sapiens) (UniProt P00374); test: Inhibition of human DHFR
T1 sequence (whole entry): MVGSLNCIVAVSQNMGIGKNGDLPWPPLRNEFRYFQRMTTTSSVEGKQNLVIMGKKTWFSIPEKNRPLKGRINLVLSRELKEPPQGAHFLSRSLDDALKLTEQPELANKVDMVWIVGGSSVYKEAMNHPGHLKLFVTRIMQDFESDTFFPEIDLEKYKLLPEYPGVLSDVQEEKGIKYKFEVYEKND

Pseudomonas aeruginosa = test: Antibacterial activity against Pseudomonas aeruginosa ATCC 27853 by CLSI dilution method; type: functional
[13] = Oral bioavailability in rat at 1 mg/kg; type: ADME, organism-based; conditions: in vivo
[14] = AUC (0 to infinity) in rat at 0.1 mg/kg, iv; type: ADME, organism-based; set-up: time infinity, dose 0.1 mg/kg, route intravenous; conditions: plasma
Method in brief: (§1)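 Rat intravenous PK: 0.1 mg/kg dose in 5% DMSO/28.5% HPBCD in water. Total plasma clearance is in mL/min/kg. Volume of distribution at steady state is in L/kg.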

Rattus norvegicus [15] = test: fAUC (0 to infinity) in rat at 0.1 mg/kg, iv; type: ADME, organism-based; set-up: dose 0.1 mg/kg, route intravenous; conditions: in vivo; method in brief: as §1
Streptococcus pneumoniae [16] = test: Antibacterial activity against Streptococcus pneumoniae ATCC 49619 by CLSI dilution method; type: functional
Saccharomyces cerevisiae = test: Antifungal activity against Saccharomyces cerevisiae A136 expressing ATP-dependent DNA ligase by CLSI dilution method; type: functional
Enterococcus faecalis = test: Antibacterial activity against Enterococcus faecalis ATCC 29212 by CLSI dilution method; type: functional
[17] = AUC (0 to 24 hrs) in rat at 1 mg/kg, po; type: ADME, organism-based; set-up: time < 24 hr, dose 1 mg/kg, route oral; conditions: plasma
Staphylococcus aureus [18] = test: Antibacterial activity against […]-sensitive Staphylococcus aureus DM 11823; type: functional
Rattus norvegicus [19] = test: fAUC (0 to 24 hrs) in rat at 1 mg/kg, po; type: ADME, organism-based; set-up: dose 1 mg/kg, route oral; conditions: in vivo
[20] = Cmax in mouse at 10 mg/kg, sc; type: ADME, organism-based; set-up: dose 10 mg/kg, route subcutaneous; conditions: in vivo
Acinetobacter baumannii = test: Antibacterial activity against Acinetobacter baumannii T6474 by CLSI dilution method; type: functional
[21] = Fraction unbound in mouse plasma at 10 mg/kg, sc; type: ADME, organism-based; set-up: dose 10 mg/kg, route subcutaneous
Streptococcus pneumoniae [22] = test: Antibacterial activity against wild type Streptococcus pneumoniae A-216 by CLSI dilution method; type: functional
Clostridioides difficile = test: Antibacterial activity against Clostridium difficile ATCC A1148 by CLSI dilution method; type: functional
Moraxella catarrhalis = test: Antibacterial activity against Moraxella catarrhalis A894 by CLSI dilution method; type: functional
[23] = Cmax in rat at 1 mg/kg, po; type: ADME, organism-based; set-up: dose 1 mg/kg, route oral; conditions: in vivo
[24] = Terminal half life in rat at 0.1 mg/kg, iv and 1 mg/kg, po; type: ADME, organism-based; conditions: in vivo, read-out: beta t1/2 (converted)
[25] = Total plasma clearance in rat at 0.1 mg/kg, iv and 1 mg/kg, po; type: ADME, organism-based; method in brief: as §1
Klebsiella pneumoniae = test: Antibacterial activity against Klebsiella pneumoniae T6474 by CLSI dilution method; type: functional
[26] = Terminal half life in mouse at 10 mg/kg, sc; type: ADME, organism-based; set-up: dose 10 mg/kg, route subcutaneous; conditions: in vivo, read-out: beta t1/2 (converted)
[27] = Intrinsic clearance in rat hepatocytes measured per 10^6 cells; type: ADME, cell-based, Hepatocyte; conditions: read-out: CLH
Staphylococcus aureus [28] = test: Antibacterial activity against Staphylococcus aureus A798 by CLSI dilution method; type: functional
Staphylococcus aureus [29] = test: Antibacterial activity against Staphylococcus aureus ATCC 25923 by CLSI dilution method; type: functional
Enterococcus faecium = test: Antibacterial activity against Enterococcus faecium A949 by CLSI dilution method; type: functional
Staphylococcus aureus [30] = test: Antibacterial activity against wild type Staphylococcus aureus ATCC 29213 by CLSI dilution method; type: functional
[31] = Volume of distribution at steady state in rat at 0.1 mg/kg, iv and 1 mg/kg, po; type: ADME, organism-based; conditions: in vivo, read-out: Vdss; method in brief: as §1
Escherichia coli [32] = test: Antibacterial activity against tolC/rfaC-deficient Escherichia coli harboring ligA251 mutant and pECLigA; type: functional
Method in brief: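 MIC read-out. The strain is the isogenic ligA251 E. coli strain, over-producing wild-type LigA from plasmid pECLigA, which gives high ligation activity.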

[33] = Inhibition of Streptococcus pneumoniae NAD-dependent DNA ligase assessed as equilibrium dissociation constant
DNA ligase = DNA ligase (Staphylococcus aureus, UniProt Q9AIU7); test: Inhibition of Staphylococcus aureus NAD-dependent DNA ligase
Sequence of DNA ligase (Q9AIU7 whole entry): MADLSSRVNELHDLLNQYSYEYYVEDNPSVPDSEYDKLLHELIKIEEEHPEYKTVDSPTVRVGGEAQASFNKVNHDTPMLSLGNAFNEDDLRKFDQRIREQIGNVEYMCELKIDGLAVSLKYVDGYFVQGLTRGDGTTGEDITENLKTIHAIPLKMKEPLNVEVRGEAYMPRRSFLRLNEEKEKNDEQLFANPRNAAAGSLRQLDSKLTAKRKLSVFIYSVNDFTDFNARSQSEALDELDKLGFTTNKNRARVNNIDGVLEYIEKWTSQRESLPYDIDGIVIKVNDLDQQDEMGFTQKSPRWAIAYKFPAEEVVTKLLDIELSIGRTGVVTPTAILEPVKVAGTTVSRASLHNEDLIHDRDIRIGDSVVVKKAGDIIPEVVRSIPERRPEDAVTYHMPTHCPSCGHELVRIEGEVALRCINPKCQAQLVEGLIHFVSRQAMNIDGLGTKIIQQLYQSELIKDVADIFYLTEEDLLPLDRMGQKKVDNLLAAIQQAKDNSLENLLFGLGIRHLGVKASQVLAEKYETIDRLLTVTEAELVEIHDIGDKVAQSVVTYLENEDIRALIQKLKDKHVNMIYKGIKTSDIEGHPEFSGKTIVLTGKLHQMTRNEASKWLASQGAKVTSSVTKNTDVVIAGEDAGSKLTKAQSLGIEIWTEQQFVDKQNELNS

Sequence of DNA ligase 1 (Homo sapiens) (P18858 whole entry): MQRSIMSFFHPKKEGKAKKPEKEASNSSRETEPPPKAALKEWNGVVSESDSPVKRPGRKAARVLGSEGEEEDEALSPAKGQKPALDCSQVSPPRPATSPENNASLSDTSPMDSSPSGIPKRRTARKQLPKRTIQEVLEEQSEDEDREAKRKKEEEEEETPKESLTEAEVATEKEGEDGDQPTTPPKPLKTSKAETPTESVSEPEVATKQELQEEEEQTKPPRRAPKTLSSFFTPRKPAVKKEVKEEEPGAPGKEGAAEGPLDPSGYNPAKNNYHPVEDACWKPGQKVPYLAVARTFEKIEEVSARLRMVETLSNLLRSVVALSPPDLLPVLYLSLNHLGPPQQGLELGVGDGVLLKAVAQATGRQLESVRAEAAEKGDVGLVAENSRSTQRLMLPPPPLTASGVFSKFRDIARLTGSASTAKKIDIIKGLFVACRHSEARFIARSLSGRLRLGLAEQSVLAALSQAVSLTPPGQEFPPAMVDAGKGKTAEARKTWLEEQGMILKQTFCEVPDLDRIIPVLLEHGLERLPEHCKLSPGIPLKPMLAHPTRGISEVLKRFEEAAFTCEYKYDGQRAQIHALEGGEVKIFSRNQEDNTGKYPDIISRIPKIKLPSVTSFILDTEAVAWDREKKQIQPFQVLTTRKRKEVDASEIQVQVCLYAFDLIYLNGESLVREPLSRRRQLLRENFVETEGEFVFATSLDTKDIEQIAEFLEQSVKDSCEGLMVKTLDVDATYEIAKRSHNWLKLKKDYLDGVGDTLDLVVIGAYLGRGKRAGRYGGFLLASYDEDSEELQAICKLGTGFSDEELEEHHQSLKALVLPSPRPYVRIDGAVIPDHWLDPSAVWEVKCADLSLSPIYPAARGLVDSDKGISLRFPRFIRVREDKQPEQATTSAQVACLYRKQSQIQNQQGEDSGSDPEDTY
Sequence of Cytochrome P450 2C9 (P11712 whole entry): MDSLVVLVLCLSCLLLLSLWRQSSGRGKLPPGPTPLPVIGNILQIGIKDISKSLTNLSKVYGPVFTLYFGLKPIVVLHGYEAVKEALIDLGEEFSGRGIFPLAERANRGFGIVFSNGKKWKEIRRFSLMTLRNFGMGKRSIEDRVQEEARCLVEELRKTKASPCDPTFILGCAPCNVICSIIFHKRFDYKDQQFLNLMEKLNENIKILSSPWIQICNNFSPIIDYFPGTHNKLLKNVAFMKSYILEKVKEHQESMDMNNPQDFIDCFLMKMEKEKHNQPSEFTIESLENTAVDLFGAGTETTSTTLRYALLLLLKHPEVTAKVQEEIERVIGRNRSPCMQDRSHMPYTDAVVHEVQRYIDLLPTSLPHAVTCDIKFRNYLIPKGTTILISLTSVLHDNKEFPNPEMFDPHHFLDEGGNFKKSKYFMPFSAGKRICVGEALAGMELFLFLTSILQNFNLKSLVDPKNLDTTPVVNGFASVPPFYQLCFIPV
Sequence of Cytochrome P450 3A4 (P08684 whole entry): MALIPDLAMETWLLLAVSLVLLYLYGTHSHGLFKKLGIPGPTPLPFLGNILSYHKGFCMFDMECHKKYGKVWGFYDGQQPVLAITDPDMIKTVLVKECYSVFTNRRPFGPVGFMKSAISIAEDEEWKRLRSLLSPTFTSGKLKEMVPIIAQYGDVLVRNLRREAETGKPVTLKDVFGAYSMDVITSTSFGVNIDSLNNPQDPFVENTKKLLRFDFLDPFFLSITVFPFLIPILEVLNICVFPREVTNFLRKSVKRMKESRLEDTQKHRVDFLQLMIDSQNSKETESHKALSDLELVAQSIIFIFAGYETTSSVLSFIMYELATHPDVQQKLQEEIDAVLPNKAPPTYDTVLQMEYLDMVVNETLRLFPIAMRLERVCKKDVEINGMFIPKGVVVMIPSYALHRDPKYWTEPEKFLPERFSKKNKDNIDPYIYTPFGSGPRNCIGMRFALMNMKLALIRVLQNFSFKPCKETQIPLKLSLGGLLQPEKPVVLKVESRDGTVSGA
Sequence of Cytochrome P450 2D6 (P10635 whole entry): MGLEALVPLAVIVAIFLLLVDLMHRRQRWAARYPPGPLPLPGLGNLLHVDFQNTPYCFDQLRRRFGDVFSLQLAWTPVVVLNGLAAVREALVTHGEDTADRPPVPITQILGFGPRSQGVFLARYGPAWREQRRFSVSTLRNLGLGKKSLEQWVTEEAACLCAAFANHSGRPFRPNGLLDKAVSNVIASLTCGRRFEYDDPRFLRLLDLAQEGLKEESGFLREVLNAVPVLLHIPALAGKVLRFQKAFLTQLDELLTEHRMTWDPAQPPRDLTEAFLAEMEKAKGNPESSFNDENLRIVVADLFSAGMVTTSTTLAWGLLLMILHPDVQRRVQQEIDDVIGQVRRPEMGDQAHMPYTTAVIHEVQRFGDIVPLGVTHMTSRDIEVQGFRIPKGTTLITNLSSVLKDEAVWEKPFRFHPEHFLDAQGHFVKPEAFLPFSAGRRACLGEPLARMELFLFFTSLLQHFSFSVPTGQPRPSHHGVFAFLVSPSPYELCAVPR

## NC(=O)c1cc2cc(Br)c(C(F)(F)F)nc2nc1N
[1]
  AUC(0-t) at 24 h: 84500 ng·h/mL
[2]
  fraction unbound: 0.14
[3]
  microsomal CLint: 20 µL/min/mg
Staphylococcus aureus [4]
  Activity: Active
Escherichia coli [5]
  MIC: 2 µg/mL (≈ 5.97 µM)
Staphylococcus aureus [6]
  MIC: 2 µg/mL
[7]
  Ratio IC50: 2
Haemophilus influenzae
  MIC: 0.125 µg/mL (≈ 0.373 µM)
[8]
  inhibition: inactive
Escherichia coli [9]
  MIC: > 32 µg/mL
Escherichia coli [10]
  MIC: 0.063 µg/mL (≈ 0.188 µM)
[11]
  IC50: 300 nM
Cytochrome P450 2C9
  IC50: > 50000 nM
Cytochrome P450 3A4
  IC50: > 50000 nM
Cytochrome P450 2D6
  IC50: > 50000 nM
[12]
  inhibition: inactive
Pseudomonas aeruginosa
  MIC: > 32 µg/mL
[13]
  bioavailability: 80%
[14]
  AUC(0-inf): 150 ng·h/mL
Rattus norvegicus [15]
  fAUC: 21 ng·h/mL
Streptococcus pneumoniae [16]
  MIC: 16 µg/mL (≈ 47.7 µM)
Saccharomyces cerevisiae
  MIC: > 32 µg/mL
Enterococcus faecalis
  MIC: 8 µg/mL (≈ 23.9 µM)
[17]
  AUC(0-t) at 24 h: 1220 ng·h/mL
Staphylococcus aureus [18]
  MIC: 0.5 µg/mL (≈ 1.49 µM)
Rattus norvegicus [19]
  fAUC: 171 ng·h/mL
[20]
  Cmax: 7050 ng/mL
Acinetobacter baumannii
  MIC: > 32 µg/mL
[21]
  fraction unbound: 0.046
Streptococcus pneumoniae [22]
  MIC: 2 µg/mL (≈ 5.97 µM)
Clostridioides difficile
  MIC: 8 µg/mL (≈ 23.9 µM)
Moraxella catarrhalis
  MIC: 8 µg/mL (≈ 23.9 µM)
[23]
  Cmax: 410 ng/mL
[24]
  half-life: 2.3 h
[25]
  clearance: 11 mL/min/kg
Klebsiella pneumoniae
  MIC: > 32 µg/mL
[26]
  half-life: 2.9 h
[27]
  hepatocyte CLint: 1.8 µL/min/1e6 cells
Staphylococcus aureus [28]
  MIC: 1 µg/mL (≈ 2.98 µM)
Staphylococcus aureus [29]
  MIC: 1 µg/mL (≈ 2.98 µM)
Enterococcus faecium
  MIC: > 32 µg/mL
Staphylococcus aureus [30]
  MIC: 1 µg/mL (≈ 2.98 µM)
[31]
  Vd: 0.71 L/kg

## Nc1cc(-c2nc3ccccc3[nH]2)n[nH]c1=O
Escherichia coli [5]
  MIC: > 16 µg/mL
Escherichia coli [32]
  MIC: 16 µg/mL (≈ 70.4 µM)
Escherichia coli [10]
  MIC: 8 µg/mL (≈ 35.2 µM)
[11]
  IC50: > 25000 nM
[33]
  Kd: 20000 nM
DNA ligase
  IC50: 2500 nM

## CN(CCO)c1c(Br)c(C(F)(F)F)nc2nc(N)c(C(N)=O)cc12
Escherichia coli [5]
  MIC: > 16 µg/mL
Haemophilus influenzae
  MIC: 4 µg/mL (≈ 9.8 µM)
[8]
  inhibition: inactive
Escherichia coli [10]
  MIC: 0.5 µg/mL (≈ 1.22 µM)
[11]
  IC50: 700 nM
[12]
  inhibition: inactive
[33]
  Kd: 57 nM
Streptococcus pneumoniae [22]
  MIC: 8 µg/mL (≈ 19.6 µM)
Staphylococcus aureus [30]
  MIC: 8 µg/mL (≈ 19.6 µM)

## Cc1c(Cc2ccccc2)c(Cl)nc2nc(N)c(C(N)=O)cc12
Escherichia coli [5]
  MIC: 4 µg/mL (≈ 12.2 µM)
Haemophilus influenzae
  MIC: 2 µg/mL (≈ 6.12 µM)
[8]
  inhibition: inactive
Escherichia coli [10]
  MIC: 0.125 µg/mL (≈ 0.383 µM)
[11]
  IC50: 500 nM
[12]
  inhibition: inactive
[33]
  Kd: 107 nM
Streptococcus pneumoniae [22]
  MIC: 4 µg/mL (≈ 12.2 µM)
Staphylococcus aureus [30]
  MIC: 4 µg/mL (≈ 12.2 µM)
